Calls of active or inactive are those of the source. The rule behind the calls is not given here.
How the values were obtained:
Vibrio harveyi [1] = assay: Toxicity in Vibrio harveyi ATCC BAA-1118 assessed as effect on cell viability after 1.5 hrs by bioluminescence assay; type: organism-based
In short: (§1)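 V. harveyi BB886 QS reporter was exposed to furanones at various concentrations in the bioluminescence assay. Viable cells were counted as CFU after treatment.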

Pseudomonas aeruginosa [2] = assay: Potentiation of ciprofloxacin-induced antibacterial activity against Pseudomonas aeruginosa PAO1 assessed as sensitive persister cells at 2 ug/mL after 3.5 hrs; type: functional
In short: (§2)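 Isolated PAO1 persisters were given furanone at 2 µg/mL for 2 h. A portion of each sample then received 200 µg/mL ciprofloxacin for 3.5 h. Surviving persisters were counted as CFU.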

Pseudomonas aeruginosa [3] = assay: Antibacterial activity against Pseudomonas aeruginosa PAO1 assessed as viability of persister cells at 2 ug/mL after 2 hrs; type: functional
In short: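 Persisters isolated from P. aeruginosa PAO1 per an earlier protocol, exposed to furanone for 2 h. Viability was counted as CFU by plating on LB agar immediately after treatment.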

Vibrio harveyi [4] = assay: Inhibition of AHL-mediated quorum sensing in Vibrio harveyi ATCC BAA-1118 after 1.5 hrs by bioluminescence assay
In short: (§3)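 V. harveyi BB886 reporter, which emits light in response to extracellular AHL, was incubated with or without furanone at various concentrations (Surette method, modified). Bioluminescence was normalized to viable CFU to give relative bioluminescence versus untreated.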

Pseudomonas aeruginosa [5] = assay: Antibacterial activity against Pseudomonas aeruginosa PAO1 assessed as viability of persister cells at 2 ug/mL after 2 hrs
Pseudomonas aeruginosa [6] = assay: Potentiation of ciprofloxacin-induced antibacterial activity against Pseudomonas aeruginosa PAO1 assessed as persister cells at 2 ug/mL after 3.5 hrs; type: functional, organism-based; in short: as §2
Vibrio harveyi [7] = assay: Inhibition of AHL-mediated quorum sensing in Vibrio harveyi ATCC BAA-1118 at 30 ug/mL after 1.5 hrs by bioluminescence assay; in short: as §3
Vibrio harveyi [8] = assay: Toxicity in Vibrio harveyi ATCC BAA-1118 assessed as effect on cell viability at 30 ug/mL after 1.5 hrs by bioluminescence assay; type: organism-based; in short: as §1
Vibrio harveyi [9] = assay: Inhibition of AHL-mediated quorum sensing in Vibrio harveyi ATCC BAA-1118 at 10 ug/mL after 1.5 hrs by bioluminescence assay relative to control; in short: as §3
Vibrio harveyi [10] = assay: Toxicity in Vibrio harveyi ATCC BAA-1118 assessed as effect on cell viability up to 10 ug/mL after 1.5 hrs by bioluminescence assay; type: organism-based; in short: as §1
Vibrio harveyi [11] = assay: Inhibition of AHL-mediated quorum sensing in Vibrio harveyi ATCC BAA-1118 at 0.5 ug/mL after 1.5 hrs by bioluminescence assay relative to control; in short: as §3
Pseudomonas aeruginosa [12] = assay: Antibacterial activity against Pseudomonas aeruginosa PAO1 assessed as viability of persister cells at 200 ug/mL after 3.5 hrs; type: functional, organism-based; in short: as §2
Vibrio harveyi [13] = assay: Toxicity in Vibrio harveyi ATCC BAA-1118 assessed as effect on cell viability up to 60 ug/mL after 1.5 hrs by bioluminescence assay; type: organism-based; in short: as §1
Vibrio harveyi [14] = assay: Inhibition of AHL-mediated quorum sensing in Vibrio harveyi ATCC BAA-1118 up to 60 ug/mL after 1.5 hrs by bioluminescence assay; in short: as §3

Compound	Activity (Vibrio harveyi [1])	Activity (Pseudomonas aeruginosa [3])	inhibition (Vibrio harveyi [4])	Activity (Pseudomonas aeruginosa [5])	also measured
CC1=C(Br)C(C(Br)Br)OC1=O (stereo unspecified)	Non-toxic	64.6%	inactive	–	Activity (Pseudomonas aeruginosa [2]): 99.99%
CC1=CC(=O)OC1=O	Non-toxic	–	inactive	inactive	–
O=C1O/C(=C\Br)C(Br)=C1CBr	Non-toxic	–	Active	Active	–
CC1=CC(=C(Br)Br)OC1=O	–	inactive	Dose-dependent effect	–	Activity (Pseudomonas aeruginosa [6]): Active; inhibition (Vibrio harveyi [7]): Active; Activity (Vibrio harveyi [8]): Toxic; inhibition (Vibrio harveyi [9]): 100%; Activity (Vibrio harveyi [10]): Non-toxic
O=C1OC(=C(Br)Br)C=C1CBr	Non-toxic	inactive	–	–	Activity (Pseudomonas aeruginosa [6]): Active; inhibition (Vibrio harveyi [11]): 91.2%
CC1=C(Br)C(Br)(C(Br)Br)OC1=O (stereo unspecified)	Non-toxic	–	inactive	Active	–
O=C(O)c1cn(C2CC2)c2cc(N3CCNCC3)c(F)cc2c1=O	–	–	–	–	Activity (Pseudomonas aeruginosa [12]): inactive
O=C1OC(=C(Br)Br)C=C1C(Br)Br	Non-toxic	–	–	Active	inhibition (Vibrio harveyi [11]): 55.9%
COC1=CC(=O)OC1	–	–	–	inactive	Activity (Vibrio harveyi [13]): Non-toxic; inhibition (Vibrio harveyi [14]): inactive

From ChEMBL document CHEMBL3091397, “Structural effects on persister control by brominated furanones” (Bioorg Med Chem Lett, 2013)
